{"source": "ChEMBL document CHEMBL1955778", "about": "“Design and synthesis of novel 7-aminoquinazoline derivatives: antitumor and anticonvulsant activities” (Bioorg Med Chem Lett, 2012)", "key": {"[1]": {"assay": "Neurotoxicity in ip dosed mouse assessed as impaired motor coordination administered 30 mins prior to test by chimney test", "type": "toxicity, organism-based", "settings": "in vivo", "how_it_was_run": "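Mice, Chimney test. TD50 is the dose that produces minimal neurological toxicity (impaired motor coordination) in 50% of animals, estimated from testing at several doses.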"}, "[2]": {"assay": "Toxicity in ip dose mouse assessed as mortality", "type": "organism-based", "settings": "in vivo", "how_it_was_run": "(§1)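 In mice, LD50 is the dose causing 50% mortality. ED50 is the dose protecting 50% of mice against pentylenetetrazole-induced seizures. Therapeutic index = LD50/ED50.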"}, "RXF 393": {"system": "RXF 393", "assay": "Growth inhibition of human RXF393 cells at 10 uM relative to control", "type": "functional", "settings": "read-out: GI", "how_it_was_run": "(§2)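 Each cell line in a 60-line human tumour panel exposed to one 10 μM concentration. Growth inhibition percentage computed as 100 minus the percentage activity relative to control.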"}, "K562": {"system": "K562", "assay": "Growth inhibition of human K562 cells at 10 uM relative to control", "type": "functional", "settings": "read-out: GI", "how_it_was_run": "as §2"}, "OVCAR-4": {"system": "OVCAR-4", "assay": "Growth inhibition of human OVCAR4 cells at 10 uM relative to control", "type": "functional", "settings": "read-out: GI", "how_it_was_run": "as §2"}, "MOLT-4": {"system": "MOLT-4", "assay": "Growth inhibition of human MOLT4 cells at 10 uM relative to control", "type": "functional", "settings": "read-out: GI", "how_it_was_run": "as §2"}, "Mus musculus [3]": {"system": "Mus musculus", "assay": "Anticonvulsant activity in mouse assessed as protection against picrotoxin-induced seizure at 1 mmol/kg, ip administered 30 min prior to picrotoxin-challenge measured after 60 mins relative to control", "type": "functional"}, "UACC-62": {"system": "UACC-62", "assay": "Growth inhibition of human UACC62 cells at 10 uM relative to control", "type": "functional", "settings": "read-out: GI", "how_it_was_run": "(§3)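 Single-dose screen across the 60-cell-line human tumor panel at 10 μM. Growth inhibition is reported as a percentage, taken as 100 minus the % growth relative to untreated control.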"}, "EKVX": {"system": "EKVX", "assay": "Growth inhibition of human EKVX cells at 10 uM relative to control", "type": "functional", "settings": "read-out: GI", "how_it_was_run": "as §2"}, "HL-60(TB)": {"system": "HL-60(TB)", "assay": "Growth inhibition of human HL-60(TB) cells at 10 uM relative to control", "type": "functional", "settings": "read-out: GI", "how_it_was_run": "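Single-dose screen at 10 μM across the 60-cell-line tumour panel. Percent growth inhibition = 100 minus percent growth activity relative to untreated control.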"}, "PC-3": {"system": "PC-3", "assay": "Growth inhibition of human PC3 cells at 10 uM relative to control", "type": "functional", "settings": "read-out: GI", "how_it_was_run": "as §2"}, "Mus musculus [4]": {"system": "Mus musculus", "assay": "Anticonvulsant activity in mouse assessed as protection against pentylenetetrazol-induced seizure at 1 mmol/kg, ip administered 30 min prior to pentylenetetrazol-challenge measured after 60 mins relative to control", "type": "functional"}, "Mus musculus [5]": {"system": "Mus musculus", "assay": "Anticonvulsant activity in mouse assessed as protection against maximal electroshock-induced seizure at 1 mmol/kg, ip administered 30 min prior to maximal electroshock-challenge measured after 60 mins relative to control", "type": "functional"}, "SK-MEL-5": {"system": "SK-MEL-5", "assay": "Growth inhibition of human SK-MEL-5 cells at 10 uM relative to control", "type": "functional", "settings": "read-out: GI", "how_it_was_run": "as §2"}, "SN12C": {"system": "SN12C", "assay": "Growth inhibition of human SN12C cells at 10 uM relative to control", "type": "functional", "settings": "read-out: GI", "how_it_was_run": "as §3"}, "A549": {"system": "A549", "assay": "Growth inhibition of human A549 cells at 10 uM relative to control", "type": "functional", "settings": "read-out: GI", "how_it_was_run": "as §2"}, "T47D": {"system": "T47D", "assay": "Growth inhibition of human T47D cells at 10 uM relative to control", "type": "functional", "settings": "read-out: GI", "how_it_was_run": "as §3"}, "OVCAR-3": {"system": "OVCAR-3", "assay": "Growth inhibition of human OVCAR3 cells at 10 uM relative to control", "type": "functional", "settings": "read-out: GI", "how_it_was_run": "as §2"}, "SNB-75": {"system": "SNB-75", "assay": "Growth inhibition of human SNB75 cells at 10 uM relative to control", "type": "functional", "settings": "read-out: GI", "how_it_was_run": "as §3"}, "ACHN": {"system": "ACHN", "assay": "Growth inhibition of human ACHN cells at 10 uM relative to control", "type": "functional", "settings": "read-out: GI", "how_it_was_run": "as §2"}, "Mus musculus [6]": {"species": "Mus musculus", "assay": "Protective index, ratio of TD50 for mouse to ED50 for pentylenetetrazol-induced seizure in mouse", "type": "functional", "how_it_was_run": "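Mice. Index is TD50/ED50. TD50 is the dose causing minimal neurological toxicity in 50% of mice in the Chimney test. ED50 is the dose protecting 50% of mice against pentylenetetrazole-induced seizures. Both are estimated from testing at several doses.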"}, "Mus musculus [7]": {"system": "Mus musculus", "assay": "Anticonvulsant activity in mouse assessed as protection against strychnine-induced seizure at 1 mmol/kg, ip administered 30 min prior to strychnine-challenge measured after 60 mins relative to control", "type": "functional"}, "RPMI-8226": {"system": "RPMI-8226", "assay": "Growth inhibition of human RPMI8226 cells at 10 uM relative to control", "type": "functional", "settings": "read-out: GI", "how_it_was_run": "as §2"}, "UO-31": {"system": "UO-31", "assay": "Growth inhibition of human UO31 cells at 10 uM relative to control", "type": "functional", "settings": "read-out: GI", "how_it_was_run": "as §3"}, "CAKI-1": {"system": "CAKI-1", "assay": "Growth inhibition of human CAKI-1 cells at 10 uM relative to control", "type": "functional", "settings": "read-out: GI", "how_it_was_run": "as §2"}, "Mus musculus [8]": {"system": "Mus musculus", "assay": "Anticonvulsant activity in ip dosed mouse assessed as protection against pentylenetetrazol-induced seizure administered 30 min prior to pentylenetetrazol-challenge measured after 60 mins", "type": "functional", "how_it_was_run": "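Mice received several doses for quantification. ED50 taken as the dose protecting 50% of mice against pentylenetetrazol-induced seizures.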"}, "[9]": {"assay": "Therapeutic index, ratio of LD50 for mouse to ED50 for pentylenetetrazol-induced seizure in mouse", "type": "organism-based", "settings": "in vivo, read-out: Ratio LD50/ED50", "how_it_was_run": "as §1"}, "MDA-MB-435": {"system": "MDA-MB-435", "assay": "Growth inhibition of human MDA-MB-435 cells at 10 uM relative to control", "type": "functional", "settings": "read-out: GI", "how_it_was_run": "as §2"}, "MCF7": {"system": "MCF7", "assay": "Growth inhibition of human MCF7 cells at 10 uM relative to control", "type": "functional", "settings": "read-out: GI", "how_it_was_run": "as §2"}, "CCRF-CEM": {"system": "CCRF-CEM", "assay": "Growth inhibition of human CCRF-CEM cells at 10 uM relative to control", "type": "functional", "settings": "read-out: GI", "how_it_was_run": "as §2"}, "SF-539": {"system": "SF-539", "assay": "Growth inhibition of human SF539 cells at 10 uM relative to control", "type": "functional", "settings": "read-out: GI", "how_it_was_run": "as §2"}, "MDA-MB-231": {"system": "MDA-MB-231", "assay": "Growth inhibition of human MDA-MB-231 cells at 10 uM relative to control", "type": "functional", "settings": "read-out: GI", "how_it_was_run": "as §2"}, "SK-OV-3": {"system": "SK-OV-3", "assay": "Growth inhibition of human SKOV3 cells at 10 uM relative to control", "type": "functional", "settings": "read-out: GI", "how_it_was_run": "as §2"}}}
{"smiles": "Cc1ccccc1-n1c(C)nc2cc(N3C(=O)CSC3c3ccc(Cl)cc3)ccc2c1=O", "note": "(stereo not drawn)", "values": [{"measurement": "TD50 at 0.5 h", "setting": "[1]", "value": 600, "unit": "µmol/kg"}, {"measurement": "LD50", "setting": "[2]", "value": 1040, "unit": "µmol/kg"}, {"measurement": "inhibition of growth at 10 µM", "setting": "RXF 393", "value": 3, "unit": "%"}, {"measurement": "inhibition of growth at 10 µM", "setting": "K562", "value": 8.4, "unit": "%"}, {"measurement": "inhibition of growth at 10 µM", "setting": "OVCAR-4", "value": 5, "unit": "%"}, {"measurement": "inhibition of growth at 10 µM", "setting": "MOLT-4", "value": 39.1, "unit": "%"}, {"measurement": "Activity", "setting": "Mus musculus [3]", "value": 75, "unit": "%"}, {"measurement": "inhibition of growth at 10 µM", "setting": "UACC-62", "value": 18, "unit": "%"}, {"measurement": "inhibition of growth at 10 µM", "setting": "EKVX", "value": 4, "unit": "%"}, {"measurement": "inhibition of growth at 10 µM", "setting": "HL-60(TB)", "value": 6, "unit": "%"}, {"measurement": "inhibition of growth at 10 µM", "setting": "PC-3", "value": 8, "unit": "%"}, {"measurement": "Activity", "setting": "Mus musculus [4]", "value": 100, "unit": "%"}, {"measurement": "Activity", "setting": "Mus musculus [5]", "value": 100, "unit": "%"}, {"measurement": "inhibition of growth at 10 µM", "setting": "SK-MEL-5", "value": 4, "unit": "%"}, {"measurement": "inhibition of growth at 10 µM", "setting": "SN12C", "value": 5, "unit": "%"}, {"measurement": "inhibition of growth at 10 µM", "setting": "A549", "value": 12, "unit": "%"}, {"measurement": "inhibition of growth at 10 µM", "setting": "T47D", "value": 4, "unit": "%"}, {"measurement": "inhibition of growth at 10 µM", "setting": "OVCAR-3", "value": 5.2, "unit": "%"}, {"measurement": "inhibition of growth at 10 µM", "setting": "SNB-75", "value": 7.6, "unit": "%"}, {"measurement": "inhibition of growth at 10 µM", "setting": "ACHN", "value": 3.5, "unit": "%"}, {"measurement": "Ratio TD50/ED50", "setting": "Mus musculus [6]", "value": 1.5}, {"measurement": "Activity", "setting": "Mus musculus [7]", "value": 0, "unit": "%"}, {"measurement": "inhibition of growth at 10 µM", "setting": "RPMI-8226", "value": 9.2, "unit": "%"}, {"measurement": "inhibition of growth at 10 µM", "setting": "UO-31", "value": 15, "unit": "%"}, {"measurement": "inhibition of growth at 10 µM", "setting": "CAKI-1", "value": 3, "unit": "%"}, {"measurement": "ED50", "setting": "Mus musculus [8]", "value": 410, "unit": "µmol/kg"}, {"measurement": "selectivity ratio", "setting": "[9]", "value": 2.53}, {"measurement": "inhibition of growth at 10 µM", "setting": "MDA-MB-435", "value": 7.7, "unit": "%"}, {"measurement": "inhibition of growth at 10 µM", "setting": "MCF7", "value": 5.2, "unit": "%"}, {"measurement": "inhibition of growth at 10 µM", "setting": "CCRF-CEM", "value": 11.3, "unit": "%"}, {"measurement": "inhibition of growth at 10 µM", "setting": "SF-539", "value": 5, "unit": "%"}, {"measurement": "inhibition of growth at 10 µM", "setting": "MDA-MB-231", "value": 23.7, "unit": "%"}, {"measurement": "inhibition of growth at 10 µM", "setting": "SK-OV-3", "value": 29.2, "unit": "%"}]}
